# The whole screen tested about 2,500 compounds, of which about 1,200 (48%) were called active. So high a share suggests a set chosen from earlier hits. This is one part of the list. A number with no mark means an inactive call.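 Rule for the calls: active = mean activation above the low control average plus 3 SD, as set in the primary screen (cut at about 12% in these data); inactive = the rest.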
# Molecular target: Troponin I, cardiac muscle (Homo sapiens) + Troponin T, cardiac muscle (Homo sapiens) + Troponin C, slow skeletal and cardiac muscles (Homo sapiens) (UniProt P19429+P45379+P63316)
# Assay: calcium sensitizers of cardiac thin filaments – biochemical, IANBD-TnC fluorescence, triplicate, confirmation (AID 504383);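 note: 0% = DMSO at 0.472 mM calcium and 100% = DMSO at 2.9 mM calcium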
# Settings: IANBD-labeled cardiac RTF, Ca2+ sensitivity fluorescence; at 7.2 µM; stronger effect = higher value; scaled from EC20 to saturating calcium; tested at EC20 calcium, 0.472 mM
# Procedure, shortened: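 Assay system: labelled regulated thin filament protein complex; schedule: 15 min compound incubation with filaments at 25 °C; benchmarks: low control EC20 calcium, high control EC100 calcium; reagent: Ca2+ 0.472 mM, EC20 level; doses: one dose, 7.2 µM nominal; evaluation: fluorescence gain scaled between EC20 and EC100 calcium controls; signal: filament fluorescence intensity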
row,Structure (SMILES),activation
1,Cc1ccc(-c2nc3ncccn3c2Nc2ccc3c(c2)OCCO3)o1,230% (active)
2,Cc1c(C2Nc3ccccc3NC3=C2C(=O)CC(C)(C)C3)cnn1C (stereo not drawn),4.72%
3,COc1ccc(-n2c(O)c(/C=N/NS(=O)(=O)c3cc(C)ccc3C)c3ccccc3c2=O)cc1OC,10.9%
4,CCOc1ccc(C2C(C#N)=C(N)SC(N)=C2C#N)c(OCC)c1,10%
5,Cc1cc(C=C2C(=O)c3ccccc3C2=O)c(C)n1-c1ccc(Cl)cc1,13.3% (active)
6,CN(Cc1ccccc1)C(=O)c1cccc(N2C(=O)NC3CC2(C)Oc2ccccc23)c1 (stereo not drawn),54% (active)
7,O=C(COc1ccccc1)NC(=S)Nc1cccc(NC(=O)c2ccccc2Cl)c1,7.06%
8,O=C1/C(=C/c2cccnc2)SC(=S)N1N1CCOCC1,12.4% (active)
9,CC1=Nc2ccccc2/C1=C\c1nc(-c2ccc(C(F)(F)F)cc2)oc1O,7.9%
10,Cc1ccc(C(=O)NCC(=O)OCC(=O)N(CC(C)C)c2c(N)n(Cc3ccccc3)c(=O)[nH]c2=O)cc1,8.28%
11,CN(C)NC(=S)Nc1ccc(S(=O)(=O)N2CCCCC2)cc1,19.8% (active)
12,COC(=O)[C@@H]1C[C@@]2(O)[C@H](O)[C@H](O)[C@H](O)C[C@H]2N1C/C=C/c1ccccc1,6.57%
13,Cc1cc(C(=O)NNC(=S)Nc2ccccc2C)cs1,15.8% (active)
14,Cc1ccc(CSc2nnc(SCC(=O)N/N=C/c3ccccc3OCC(=O)O)s2)cc1,15.5% (active)
15,O=C(c1ccccc1)[C@@H]1[C@@H]2C(=O)N(c3ccc(F)cc3)C(=O)[C@@H]2C2CCCN21 (stereo partly drawn),22.7% (active)
16,CN1CC[C@@H]2C(=O)N3CCc4ccc(Br)cc4[C@@H]3C[C@@H]21,10.5%
17,COc1ccc(-c2nnc(SCC(=O)c3ccc[nH]3)n2-c2ccccc2)cc1,15.9% (active)
18,COc1ccc(N2CCN(S(=O)(=O)Cc3ccccc3)CC2)cc1,10.5%
19,Cc1cc(C)n(-c2ccc([N+](=O)[O-])cc2-c2nn[nH]n2)n1,7.13%
20,Cn1cccc1/C=C1\SC(=S)N(NC(=O)c2ccc(Cl)cc2)C1=O,16.8% (active)
21,c1ccc(CCCN2CCN(c3ccccc3)CC2)cc1,7.15%
22,O=C(O)c1ccccc1-c1c2cc(I)c(=O)c(I)c-2oc2c(I)c(O)c(I)cc12,5.23%
23,CC1CCN(c2ccc3c(c2)S(=O)(=O)c2cccc(C(=O)NCc4cccc(F)c4)c2C3=O)CC1,8.22%
24,CC(=O)Nc1sc(/C(C#N)=C\c2cccc(Cl)c2)nc1-c1ccc(C)cc1,49.1% (active)
25,CCn1cc(/C=C/C(=O)Nc2c(C)nn(Cc3ccccc3C)c2C)cn1,7.35%

row,Structure (SMILES),activation
1,CC(C)c1ccc(C2c3[nH]c4ccccc4c3C[C@H]3C(=O)N(c4ccccc4C(=O)N4CCC(C(=O)O)CC4)C(=O)N23)cc1 (stereo partly drawn),12% (active)
2,CSc1cccc(NC(=O)c2ccc(Cl)nc2)c1,15.5% (active)
3,COCCN1C(=O)N[C@@H](c2cccc(C(F)(F)F)c2)C(C(=O)OC)=C1C,42.1% (active)
4,COc1ccccc1NC(=O)/C=C/C(=O)O,9.02%
5,CCN1C(=O)/C(=C/c2ccc(N3CCCC3)cc2)NC1=S,7.36%
6,CC(=O)c1cc(NC(=O)c2ccc(C)cc2)c(=O)oc1/C=C/N(C)C,54.1% (active)
7,CCN1C(=O)c2cccc3c(N)ccc(c23)C1=O,5.33%
8,CCc1ccc(C(=O)Nc2cccnc2Oc2ccc(Cl)cc2)cc1,22% (active)
9,CC1(C)CC2(CCCN(C(=S)Nc3ccccc3)C2)CCO1 (stereo not drawn),17.2% (active)
10,Cc1c(C(=O)NCc2ccco2)cccc1[N+](=O)[O-],11.7% (active)
11,N#C/C(=C/c1ccc(N2CCOCC2)o1)C(=O)NC1CCCCC1,-0.07%
12,CCC(/C=C1\Oc2ccc(OC)cc2N1C)=C\c1sc2ccccc2[n+]1CCCS(=O)(=O)[O-],33.2% (active)
13,Cc1cccc(OCCNc2ccc(C(F)(F)F)cc2[N+](=O)[O-])c1,159% (active)
14,O=C(O)CN1C(=O)c2cccc3c(Br)ccc1c23,89% (active)
15,CN1/C(=C\C(=O)c2ccco2)C(C)(C)c2ccccc21,7.09%
16,O=C(COC(=O)C1CCCCC1)Nc1ccc([N+](=O)[O-])cc1,82.4% (active)
17,O=C(/C=C/c1cn(CC(O)CN2CCCCCC2)c2ccccc12)c1cccs1 (stereo not drawn),13.4% (active)
18,CN1CC=C2C(C#N)=C(N)C(C#N)(C#N)C(c3ccsc3)C2C1 (stereo not drawn),7.36%
19,CCn1cc(C(=O)NCCC(=O)NCCO)c(=O)c2cc3c(cc21)OCO3,57.2% (active)
20,Cn1c(=O)c(NC2CCCCC2)c2c3c(cccc31)C(=O)c1ccccc1-2,9.43%
21,CCOC(=O)C1C(=O)NC(SCC(N)=O)=C(C#N)C1c1ccccc1OCC (stereo not drawn),2.57%
22,O=C(N/N=C/c1cc(Cl)cc(Cl)c1O)c1ccncc1,17.9% (active)
23,CC[N+](C)(C)c1cccc(O)c1,3.39%
24,CCOc1ccc(Cn2nnc(C(=O)NCCc3ccccc3)c2N)cc1,821% (active)
25,O=C(CCc1ccc(S(=O)(=O)N2CCOCC2)cc1)OCC(=O)c1ccccc1,20.7% (active)

row,Structure (SMILES),activation
1,O=c1cc2c(c(-c3ccccc3)n1Cc1ccccc1)[C@H](CCO)NC2,16.1% (active)
2,COC(=O)C1=C(C(=O)c2ccc(C)cc2)C(c2ccc(OC)c(OC)c2)n2nnnc2N1 (stereo not drawn),9.37%
3,CC(=O)c1nnn(-c2cccc(C#N)c2)c1C,1.86%
4,OC(CNCC1CCCO1)Cn1c2ccc(Br)cc2c2cc(Br)ccc21 (stereo not drawn),34.1% (active)
5,CCN(CC)c1ccc(/C=C2\SC(N)=NC2=O)cc1,108% (active)
6,CN(C)c1ccc(/C=C(\C#N)C(=O)Nc2nc3c(s2)CCN(Cc2ccccc2)C3)cc1,6.43%
7,C/C(=C\C=C(C#N)C#N)c1cc(C#N)c(N)o1,16.3% (active)
8,Cc1c2ccccc2nc2c(F)c(NCCO)c(F)c(F)c12,159% (active)
9,Fc1ccc(C2=CC(c3ccco3)n3ncnc3N2)cc1 (stereo not drawn),18.9% (active)
10,C=CCn1c(C)c(/C=C/c2cc[n+](C)cc2)c2ccccc21,38.7% (active)
11,Cc1nc(NC(=O)C(Cl)Cl)sc1C(=O)N(C)C,8.86%
12,CC(=O)Oc1ccc(NC(=O)Cc2ccccc2)c(C(=O)O)c1,34.2% (active)
13,COc1ccc(-c2nnc(-c3cccnc3)o2)cc1,48.2% (active)
14,CCOC(=O)CCc1c(C)nc(-n2[nH]c(C)c(CCO)c2=O)[nH]c1=O,6.36%
15,Cc1cc[n+](-c2[nH]c(=O)sc2/C=N/NC([S-])=Nc2ccccc2)cc1,18.3% (active)
16,Cc1cc(C)c(C#N)c(Sc2nnnn2-c2ccccc2)n1,27.6% (active)
17,COc1cccc(/C(O)=C/c2nc3ccc(C(=O)NCCc4ccc(Cl)cc4)cc3[nH]c2=O)c1,6.19%
18,c1ccc2c(c1)CCCN2Cc1nnnn1CC1CCCO1 (stereo not drawn),7.11%
19,N#CC1(C#N)CC(C=O)=C(N)C1(C#N)CC(=O)c1ccc(F)cc1 (stereo not drawn),18.1% (active)
20,CCN(CC)c1ccc2cc(C=O)c(=O)oc2c1,17% (active)
21,Cc1c(C=O)c2ccccn2c1C(=O)c1cccs1,6.64%
22,O=C(c1ccc(Cl)cc1)n1cnc2ccccc21,7.26%
23,C=CCOc1ccc(C2OC34CCCCC3C(C#N)(C#N)C2(C#N)C(=N)O4)cc1 (stereo not drawn),11.3%
24,O=C(O)c1ccccc1-c1ccc(/C=C/c2cc(C(F)(F)F)[nH]c(=O)n2)o1,8.85%
25,CCNC(=O)/C(C#N)=C/c1c(N2CCN(Cc3ccc4c(c3)OCO4)CC2)nc2c(C)cccn2c1=O,9.67%

row,Structure (SMILES),activation
1,CC(NC(=O)CN1CCC(C(N)=O)CC1)c1ccccc1 (stereo not drawn),5.31%
2,Cc1ccc(N=Nc2c(O)[nH]c3ccc(F)cc23)cc1,20.6% (active)
3,COCCNC(=O)/C(C#N)=C/c1ccc(N2CCOCC2)o1,9.29%
4,O=C(NC(=S)NCCN1CCOCC1)c1ccc(F)cc1,72.6% (active)
5,CC(=O)Nc1sc2c(c1-c1nc3ccccc3s1)CN(C(C)C)CC2,3.29%
6,Cc1cc2nc(C3CCCN(C(=O)NCc4ccccc4)C3)[nH]c2cc1C (stereo not drawn),35.4% (active)
7,CCOC(=O)c1cn(-c2ccc(F)c(F)c2F)c2c(F)c(F)c(F)cc2c1=O,10.3%
8,CC(C)N1CC=C2C(C#N)=C(N)C(C#N)(C#N)C(c3ccccc3)C2C1 (stereo not drawn),6.28%
9,CCCn1c(=N)n(CC(O)c2ccco2)c2ccccc21 (stereo not drawn),2.41%
10,COc1ccccc1-c1nnc(SCC(=O)Nc2ccc3[nH]c(=O)[nH]c3c2)n1N,6.5%
11,COc1ccccc1-c1sc2ccccc2c1-c1ccc(Br)nc1,-1.06%
12,CCc1ccc(C(=O)NNc2cc(Cl)ccc2Cl)cc1,16.7% (active)
13,CC(=O)N1CCN(S(=O)(=O)c2cccc(C(=O)NNC(=O)c3ccc(Br)cc3)c2)CC1,7.22%
14,N#C/C(=C/c1ccc(N2CCCCC2)o1)C(=O)Nc1ccc(Cl)cc1,111% (active)
15,O=C(Oc1ccc2ccc(=O)oc2c1)c1cccs1,1.63%
16,Cc1ccc(NC(=O)CO/N=C/c2ccc(N(C)C)cc2)cc1,6.41%
17,O=C(NCc1ccccc1)C1(c2cccc(F)c2)CCCC1,6.54%
18,S=C(Nc1ccc(Cl)cc1)N(CCCN1CCOCC1)Cc1ccco1,11.2%
19,O=c1oc2cc(O)ccc2cc1-c1nc2c(s1)CCc1ccccc1-2,7.71%
20,COc1ccc(Nc2cc(C)nc3ccc(OC)cc23)cc1,4.34%
21,Cc1cccc(N=Cc2[nH]c3ccc(Br)c(Cl)c3c2O)c1,4.45%
22,Cc1ccc(NC(=O)CN(C)C(=O)COC(=O)COc2ccc(C#N)cc2)cc1,3.65%
23,NC(=O)c1ccc(NC(=O)COC(=O)c2c3c(nc4ccccc24)/C(=C\c2ccc4c(c2)OCO4)CCC3)cc1,11.7% (active)
